The source of these data is PubChem BioAssay AID588687 (Southern Research Specialized Biocontainment Screening …, 2011).

Each structure is given as a SMILES string. Activity calls are given as the source filed them.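 How the source made its calls: active means inhibition of 30% or more at any tested concentration; inactive means the rest.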

The test deals with M18 aspartyl aminopeptidase (Plasmodium falciparum 3D7). Nature of the test: PfM18AAP inhibitors, dose response, counter-screen for PfM1 aminopeptidase inhibitor project, biochemical, QFRET fluorogenic substrate (AID 588687). The note with it: recombinant PfM18AAP, H-Glu-NHMec fluorogenic cleavage; series mostly up to 100 µM. An outline of the steps:
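Assay system – recombinant P. falciparum PFM18AAP enzyme · Medium – pH 7.5 Tris-HCl plus 2 mM CoCl2 · Also added – 0.1 mM H-Glu-NHMec substrate · Schedule – enzyme reaction with compounds 90 min at room temperature · Measured by – fluorescence of released leaving group, excitation 370 nm, emission 460 nm · Read-out – % inhibition of enzyme activity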
(In general: A counterscreen serves to expose hits that act by an unwanted route or on another target.)
Take `CC[C@H](C)[C@H](NS(=O)(=O)c1cccs1)C(=O)NCc1ccc(F)cc1`: the result was inactive.

For `COc1cccc(-c2ccc(S(=O)(=O)N3CCC(C(=O)NCc4ccc5c(c4)OCO5)CC3)s2)c1`, the result was inactive.

Regarding `CC[C@H](C)[C@H](NS(=O)(=O)c1ccc(Br)s1)C(=O)NCc1ccc(F)cc1`, the outcome was inactive.

Regarding `O=C(NCc1ccc2c(c1)OCO2)C1CCN(S(=O)(=O)c2ccc(-c3ccccc3)s2)CC1`, the outcome was inactive.

Consider `CC[C@H](C)[C@H](NC(=O)c1ccc([N+](=O)[O-])cc1)C(=O)NCc1ccc(C(F)(F)F)cc1`, for which the outcome was inactive.

For the molecule `CC[C@H](C)[C@H](NC(=O)c1ccc(C(C)(C)C)cc1)C(=O)NCc1ccc(C(F)(F)F)cc1`, the outcome was inactive.

Take `COc1ccc(-c2ccc(S(=O)(=O)N3CCC(C(=O)NCc4ccc5c(c4)OCO5)CC3)s2)cc1`: the outcome was inactive.

`CC[C@H](C)[C@H](NC(=O)c1ccc([N+](=O)[O-])cc1)C(=O)NCc1ccccc1`: the outcome was inactive.

As to `CC(=O)Nc1cccc(-c2ccc(S(=O)(=O)N3CCC(C(=O)NCc4ccc5c(c4)OCO5)CC3)s2)c1`, the outcome was inactive.

In the case of `O=C(NCc1ccc2c(c1)OCO2)C1CCN(S(=O)(=O)c2ccc(-c3cccc(F)c3)s2)CC1`, the outcome was inactive.

On to `O=C(NCc1ccc2c(c1)OCO2)C1CCN(S(=O)(=O)c2ccc(-c3ccc(F)cc3)s2)CC1`, for which the outcome was inactive.

In the case of `CN(C)c1ccc(CNC(=O)C2CCN(S(=O)(=O)c3ccc(Br)s3)CC2)cc1`, the outcome was inactive.

For `CC[C@H](C)[C@H](NS(=O)(=O)c1ccc(Br)s1)C(=O)NCc1ccc(C(F)(F)F)cc1`, the outcome was inactive.

For `CC(C)(C)c1ccc(-c2ccc(S(=O)(=O)N3CCC(C(=O)NCc4ccc5c(c4)OCO5)CC3)s2)cc1`, the outcome was inactive.

For the molecule `CC[C@H](C)[C@H](NC(=O)c1ccc([N+](=O)[O-])cc1)C(=O)NCc1ccc(F)cc1`, the result was inactive.

Regarding `O=C(NCc1ccc2c(c1)OCO2)C1CCN(S(=O)(=O)c2ccc(-c3cncc4ccccc34)s2)CC1`, the result was inactive.

Consider `CC[C@H](C)[C@H](NS(=O)(=O)c1ccc(Br)s1)C(=O)O`, for which the outcome was inactive.
